Measured values as given in ChEMBL document CHEMBL3804769, “Antibacterial Diamines Targeting Bacterial Membranes” (J Med Chem, 2016).
Converted amounts (≈) assume the structure as drawn. The source made the active and inactive calls. The rule behind the calls is not given here.

How the values were obtained:
[1] = tested on: Caenorhabditis elegans; assay: Toxicity in Caenorhabditis elegans N2 assessed as effect on viable eggs production treated at high concentration; type: organism-based; details: in vivo
In short: (§1)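 C. elegans N2 kept on NGM agar at 22 °C. Compound mixed into molten NGM agar at 64 μg/mL. L4 adults, L1 juveniles and synchronized eggs transferred onto test plates and held at 22 °C for 96 h. Death, development and egg production checked every 12 h.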

[2] = tested on: Caenorhabditis elegans; assay: Toxicity in juvenile L1 stage of Caenorhabditis elegans N2 assessed as nematode death at 64 ug/ml incubated for 96 hrs measured every 12 hrs; type: organism-based; details: in vivo; in short: as §1
[3] = tested on: Pseudomonas aeruginosa; assay: Antibacterial activity against Pseudomonas aeruginosa PAO1 ATCC 47085 incubated overnight by microbroth dilution method; type: functional
In short: (§2)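 Bacteria grown in LB medium. CLSI microbroth dilution in 96-well plates, overnight at 37 °C without shaking. MIC99 taken as the lowest concentration giving complete growth inhibition. Three independent determinations, reported as mean ± SD.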

[4] = tested on: Staphylococcus aureus; assay: Antibacterial activity against Staphylococcus aureus RN4220 ATCC 35556 incubated overnight by microbroth dilution method; type: functional; in short: as §2
[5] = tested on: Escherichia coli; assay: Antibacterial activity against Escherichia coli ANS1 incubated overnight by microbroth dilution method; type: functional; in short: as §2
[6] = tested on: Pseudomonas aeruginosa; assay: Antibiofilm activity against Pseudomonas aeruginosa PAO1 ATCC 47085 after 24 hrs by crystal violet staining-based spectrophotometry; type: functional, organism-based
In short: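 PAO1 grown 2 h in LB at 37 °C with shaking, then diluted 1:1000 in 10% LB-PBS to 3 × 10⁵ CFU/mL. Inoculum mixed with serially diluted compound under pegged lids and incubated 24 h at 37 °C static. Peg biofilms washed, stained 15 min with 0.1% crystal violet, and dye eluted in 95% ethanol and read at 600 nm.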

[7] = tested on: Staphylococcus aureus; assay: Bactericidal activity against Staphylococcus aureus RN4220 ATCC 35556 in exponential-phase assessed as reduction in bacterial burden at 4 times MIC99 after 2 to 6 hrs by time-kill assay; type: functional, organism-based
In short: (§3)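 Overnight cultures washed and resuspended in PBS, then diluted 100-fold into LB (exponential-phase model) or into 1% PBS (stationary-phase model). Test agent added at 4× MIC99. Incubated at 37 °C with shaking at 200 rpm. CFU counted on LB agar at 0, 2, 4 and 6 h.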

[8] = tested on: Pseudomonas aeruginosa; assay: Bactericidal activity against Pseudomonas aeruginosa PAO1 ATCC 47085 in exponential-phase assessed as reduction in bacterial burden at 4 times MIC99 upto 6 hrs by time-kill assay; type: functional; in short: as §3
[9] = tested on: Pseudomonas aeruginosa; assay: Bactericidal activity against Pseudomonas aeruginosa PAO1 ATCC 47085 in stationary-phase assessed as reduction in bacterial burden at 4 times MIC99 after 4 hrs by time-kill assay; type: functional, organism-based; in short: as §3
[10] = tested on: Staphylococcus aureus; assay: Bactericidal activity against Staphylococcus aureus RN4220 ATCC 35556 in stationary-phase assessed as reduction in bacterial burden at 4 times MIC99 after 2 to 6 hrs by time-kill assay; type: functional, organism-based; in short: as §3
[11] = tested on: Staphylococcus aureus; assay: Bactericidal activity against Staphylococcus aureus RN4220 ATCC 35556 assessed as reduction in bacterial burden; type: functional, organism-based
In short: (§4)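 Overnight LB cultures of RN4220 or PAO1 washed and resuspended in PBS, then diluted 100-fold into LB (exponential phase) or 1% PBS (stationary phase). Compound added at 4× MIC99, and cultures shaken at 200 rpm at 37 °C. Viable counts taken by dilution plating on LB agar at 0, 2, 4 and 6 h.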

[12] = tested on: Pseudomonas aeruginosa; assay: Bactericidal activity against Pseudomonas aeruginosa PAO1 ATCC 47085 assessed as reduction in bacterial burden; type: functional, organism-based; in short: as §4
[13] = tested on: Pseudomonas aeruginosa; assay: Antibiofilm activity against Pseudomonas aeruginosa PAO1 ATCC 47085 at < 1024 ug/ml after 24 hrs by crystal violet staining-based spectrophotometry; type: functional, organism-based
In short: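 PAO1 grown 2 h in LB at 37 °C with shaking, then diluted 1:1000 in 10% LB-PBS to 3 × 10⁵ CFU/mL and mixed with serially diluted compound. Biofilms grown on peg lids 24 h at 37 °C, static. Pegs washed, stained with 0.1% crystal violet for 15 min, dye eluted in 95% ethanol and read at 600 nm. Control was 10% LB-PBS.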

[14] = tested on: Staphylococcus aureus; assay: Bactericidal activity against Staphylococcus aureus RN4220 ATCC 35556 in stationary-phase assessed as reduction in bacterial burden at 4 times MIC99 after 4 hrs by time-kill assay; type: functional; in short: as §4
[15] = tested on: Pseudomonas aeruginosa; assay: Antibacterial activity against Pseudomonas aeruginosa PAO1 ATCC 47085 assessed as increase in outer membrane permeability at 4 times MIC99 by fluorescent probe 1-N-phenylnaphthylamine based fluorescence assay; type: functional, organism-based
In short: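 P. aeruginosa PAO1 from a culture at OD600 ~0.5, washed and resuspended in 5 mM HEPES pH 7.2. NPN added to 10 μM final and sodium azide to 10 mM final, then 30 min at room temperature in darkness. Compound added at 4× or 1× MIC99 and NPN fluorescence recorded continuously (ex 350/em 420 nm). Gentamicin at 4× MIC99 as positive control. Three independent experiments.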

Row | Compound | MIC99 [3] | MIC99 [4] | MIC99 [5] | also measured
1 | GENTAMICIN [listing 1 of 2 here] |  |  |  | Activity [1]: Toxic; Activity [2]: Toxic
2 | Cl.Cl.O=C(NCCCNCCCCCNCCCNC(=O)NC(c1ccccc1)c1ccccc1)NC(c1ccccc1)c1ccccc1 | 13.3 µg/mL | 10.7 µg/mL | 6 µg/mL | 
3 | CN(C)[C@@H]1C(O)=C(C(N)=O)C(=O)[C@@]2(O)C(O)=C3C(=O)c4c(O)cccc4[C@@](C)(O)[C@H]3C[C@@H]12 |  |  |  | Activity [6]: Active
4 | O=C(NCCCCCCCCCCCNC(=O)NCCC(c1ccccc1)c1ccccc1)NCCC(c1ccccc1)c1ccccc1 | > 256 µg/mL | > 256 µg/mL | > 256 µg/mL | 
5 | CC1(C)S[C@@H]2[C@H](NC(=O)[C@H](N)c3ccccc3)C(=O)N2[C@H]1C(=O)O [AMPICILLIN] | 128 µg/mL (≈ 366 µM) | 0.125 µg/mL (≈ 0.358 µM) |  | Activity [7]: Active; Activity [8]: inactive; Activity [9]: inactive; Activity [10]: inactive
6 | Cl.Cl.S=C(NCCCNCCCCCNCCCNC(=S)NC(c1ccccc1)c1ccccc1)NC(c1ccccc1)c1ccccc1 | 13.3 µg/mL | 6.7 µg/mL | 6 µg/mL | 
7 | Cl.Cl.O=C(NCCCNCCCCCNCCCNC(=O)NCCC(c1ccccc1)c1ccccc1)NCCC(c1ccccc1)c1ccccc1 | 26.7 µg/mL | 13.3 µg/mL | 6 µg/mL | 
8 | S=C(NCCCNCCCCNCCCNC(=S)NC(c1ccccc1)c1ccccc1)NC(c1ccccc1)c1ccccc1 | 10.4 µg/mL (≈ 15.9 µM) | 3.8 µg/mL (≈ 5.82 µM) | 6.2 µg/mL (≈ 9.49 µM) | 
9 | COLISTIN | < 0.125 µg/mL | > 16 µg/mL |  | Activity [11]: Active; Activity [12]: Active
10 | O=[N+]([O-])c1ccc(O)c([N+](=O)[O-])c1 |  |  |  | Activity [11]: Active; Activity [12]: Active
11 | NCCCNCCCCNCCCN [SPERMINE] | > 512 µg/mL | > 512 µg/mL | > 512 µg/mL | 
12 | NC[C@H]1O[C@H](O[C@H]2[C@H](O)[C@@H](O[C@H]3O[C@H](CO)[C@@H](O)[C@H](N)[C@H]3O)[C@H](N)C[C@@H]2N)[C@H](O)[C@@H](O)[C@@H]1O [KANAMYCIN] | 32 µg/mL (≈ 66 µM) | 8 µg/mL (≈ 16.5 µM) | 8 µg/mL (≈ 16.5 µM) | Activity [7]: Active; Activity [8]: inactive; Activity [9]: inactive; Activity [10]: inactive; Activity [13]: inactive
13 | Cl.Cl.S=C(NCCCNCCCCCNCCCNC(=S)NCc1ccccc1)NCc1ccccc1 | 256 µg/mL | 32 µg/mL | 32 µg/mL | 
14 | Cl.Cl.S=C(NCCCNCCCCCNCCCNC(=S)NCCC(c1ccccc1)c1ccccc1)NCCC(c1ccccc1)c1ccccc1 | 32 µg/mL | 9.3 µg/mL | 10 µg/mL | 
15 | CCn1cc(C(=O)O)c(=O)c2cc(F)c(N3CCNCC3)cc21 [NORFLOXACIN] | 0.5 µg/mL (≈ 1.57 µM) | 0.5 µg/mL (≈ 1.57 µM) | 0.25 µg/mL (≈ 0.783 µM) | Activity [7]: Active; Activity [6]: Active; Activity [14]: 2 deltalog10CFU/ml; Activity [8]: 4 deltalog10CFU/ml; Activity [10]: inactive
16 | O=C(NCCCCCCCCCCCCNC(=O)NCC(c1ccccc1)c1ccccc1)NCC(c1ccccc1)c1ccccc1 | > 256 µg/mL | > 256 µg/mL | > 256 µg/mL | 
17 | S=C(NCCCNCCCCNCCCNC(=S)NCCC(c1ccccc1)c1ccccc1)NCCC(c1ccccc1)c1ccccc1 | 29.2 µg/mL (≈ 41.2 µM) | 4.9 µg/mL (≈ 6.91 µM) | 10.4 µg/mL (≈ 14.7 µM) | 
18 | Cl.Cl.O=C(NCCCNCCCCCNCCCNC(=O)NCc1ccccc1)NCc1ccccc1 | 213 µg/mL | 107 µg/mL | 64 µg/mL | 
19 | O=C(NCCCNCCCCNCCCNC(=O)NCC(c1ccccc1)c1ccccc1)NCC(c1ccccc1)c1ccccc1 | 18.6 µg/mL (≈ 28.7 µM) | 11.3 µg/mL (≈ 17.4 µM) | 4.4 µg/mL (≈ 6.78 µM) | 
20 | Cl.Cl.O=C(NCCCNCCCCCNCCCNC(=O)Nc1ccccc1)Nc1ccccc1 | > 256 µg/mL | > 256 µg/mL | > 256 µg/mL | 
21 | O=c1[nH]cc(F)c(=O)[nH]1 [FLUOROURACIL] |  |  |  | Activity [1]: Toxic; Activity [2]: Toxic
22 | Cl.Cl.O=C(NCCCNCCCCCNCCCNC(=O)NCC(c1ccccc1)c1ccccc1)NCC(c1ccccc1)c1ccccc1 | 26.7 µg/mL | 18.7 µg/mL | 4 µg/mL | 
23 | GENTAMICIN [listing 2 of 2 here] |  |  |  | Activity [15]: Active
24 | NCCCCNCCCN [SPERMIDINE] | > 512 µg/mL | > 512 µg/mL | > 512 µg/mL | 
25 | O=C(NCCCCCCCCCCCCNC(=O)NC(c1ccccc1)c1ccccc1)NC(c1ccccc1)c1ccccc1 | > 256 µg/mL | > 256 µg/mL | > 256 µg/mL | 
26 | S=C(NCCCCCCCCCCCCNC(=S)NC(c1ccccc1)c1ccccc1)NC(c1ccccc1)c1ccccc1 | > 256 µg/mL | > 256 µg/mL | > 256 µg/mL | 
